According to ChEMBL document CHEMBL5385869, “Novel 4-aminoquinolines: Synthesis, inhibition of the Mycobacterium tuberculosis enoyl-acyl carrier protein reductase, antitubercular activity, SAR, and preclinical evaluation” (Eur J Med Chem, 2023):

Columns and labels:
[1] = Toxicity in mouse assessed as effect on spleen weight at 300 mg/kg administered as single dose and measured for 14 days; assay type: organism-based; conditions: in vivo, 336 h, time 14 day
Summary of the method: (§1)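 Acute oral toxicity study. At day 14 the animals were euthanized, and kidneys, liver and spleen were weighed and inspected macroscopically.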

[2] = Toxicity in mouse assessed as animal death at 300 mg/kg administered as single dose and measured for 14 days; assay type: organism-based; conditions: in vivo, 336 h, time 14 day; summary of the method: as §1

SMILES: Cc1cc(Nc2ccc(N3CCCCC3)cc2)c2cc(Br)ccc2n1
- Activity [1]: Non-Toxic
- Activity [2]: Non-Toxic
